In brackets after ≈: the same amount, converted by molar mass.
Assays:
[1] = tested on: Mycobacterium tuberculosis; assay: Antimycobacterial activity against Mycobacterium tuberculosis H37Rv after 21 days by broth macrodilution method; assay type: functional; settings: 504 h
How it was run: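 Triplicate tubes of Middlebrook 7H9 broth with casitone, glycerol and 10% OADC; methanol-dissolved compounds diluted twofold, 128–0.125 µg/mL. Inoculum from log-phase H37Rv, adjusted to McFarland 1 and diluted to 1 × 10^5 CFU/mL, 500 µL per tube. Compound-free and solvent controls included. Aerobic incubation at 37 °C, tubes read macroscopically every 7 days to day 21 for MIC.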

[2] = tested on: Mycobacterium tuberculosis; assay: Antimycobacterial activity against Mycobacterium tuberculosis H37Rv infected in MDBK by BACTEC analysis; assay type: functional
How it was run: (§1)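 Radiometric BACTEC 460 TB. Cultures were grown at 37 °C with stirring, inoculated into BACTEC vials at OD ~0.16 and grown to GI 500 (±50) as the primary culture. Compounds were diluted in methanol to 8–0.03125 µg/mL final. GI was recorded every 24 h, and a daily ΔGI >10 counted as growth. Strains were H37Rv (ATCC 25618) and XDR strain X194.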

[3] = Cytotoxicity against MDBK cells after 48 hrs by MTT assay; assay type: cell-based; settings: Bos taurus
How it was run: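 MDBK monolayers were grown in RPMI 1640 with 10% heat-inactivated FBS and pen/strep. Cells were seeded at 5 × 10^4 per well, settled 6 h, then exposed 42 h at 37 °C to compounds in 1% methanol diluted in media; the vehicle served as the 100% viability control. MTT was added for 3 h and formazan read at 570 nm. Runs were quintuplicate, repeated on two days; % cytotoxicity = 100 − (OD sample/OD control × 100).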

[4] = tested on: Mycobacterium tuberculosis; assay: Antimycobacterial activity against Mycobacterium tuberculosis XDR infected in MDBK by BACTEC analysis; assay type: functional; how it was run: as §1

Structure (SMILES)	MIC [1]	MIC [2]	IC50 [3]	MIC [4]
OCCN(CCC12OC3(CCN(CCO)Cc4ccccc4)C4C5CC(C6C5C3C61)C42)Cc1ccccc1 (centres undefined)	248 µM (≈ 128 µg/mL)	–	–	–
C1CNCCN(CCC23OC4(CCN5CCCNCC5)C5C6CC(C7C6C4C72)C53)C1 (centres undefined)	155 µM (≈ 64 µg/mL)	–	–	–
c1ccc(CNCCC23OC4(CCNCc5ccccn5)C5C6CC(C7C6C4C72)C53)nc1 (centres undefined)	298 µM (≈ 128 µg/mL)	–	–	–
CC(C)=CCC/C(C)=C/CC/C(C)=C\CN1CCN(CCC23OC4(CCN5CCN(C/C=C(\C)CC/C=C(\C)CCC=C(C)C)CC5)C5C6CC(C7C6C4C72)C53)CC1 (centres undefined)	5.04 µM (≈ 4 µg/mL)	0.32 µM (≈ 0.254 µg/mL)	24 µM	0.63 µM
CC(C)=CCC/C(C)=C\CN1CCN(CCC23OC4(CCN5CCN(C/C=C(\C)CCC=C(C)C)CC5)C5C6CC(C7C6C4C72)C53)CC1 (centres undefined)	6.09 µM (≈ 4 µg/mL)	0.76 µM (≈ 0.499 µg/mL)	30 µM	1.52 µM
O=C(c1ccc([N+](=O)[O-])o1)N1CCN(CCC23OC4(CCN5CCN(C(=O)c6ccc([N+](=O)[O-])o6)CC5)C5C6CC(C7C6C4C72)C53)CC1 (centres undefined)	24.1 µM (≈ 16 µg/mL)	> 12.1 µM	–	–
O=C(c1ccc([N+](=O)[O-])o1)N1CCCN(CCC23OC4(CCN5CCCN(C(=O)c6ccc([N+](=O)[O-])o6)CC5)C5C6CC(C7C6C4C72)C53)CC1 (centres undefined)	23.2 µM (≈ 16 µg/mL)	> 11.6 µM	–	–
c1ccc(CN2CCCN(CCC34OC5(CCN6CCCN(Cc7ccccc7)CC6)C6C7CC(C8C7C5C83)C64)CC2)cc1 (centres undefined)	108 µM (≈ 64.1 µg/mL)	–	–	–
CCCCCCCCCCN1CCN(CCC23OC4(CCN5CCN(CCCCCCCCCC)CC5)C5C6CC(C7C6C4C72)C53)CC1 (centres undefined)	–	–	25 µM	0.75 µM
O=C(c1ccccc1)N1CCN(CCC23OC4(CCN5CCN(C(=O)c6ccccc6)CC5)C5C6CC(C7C6C4C72)C53)CC1 (centres undefined)	216 µM (≈ 128 µg/mL)	–	–	–
c1ccc(CN2CCN(CCC34OC5(CCN6CCN(Cc7ccccc7)CC6)C6C7CC(C8C7C5C83)C64)CC2)cc1 (centres undefined)	113 µM (≈ 64 µg/mL)	–	–	–
NCC[C@H](O)C(=O)N[C@@H]1C[C@H](N)[C@@H](O[C@H]2O[C@H](CN)[C@@H](O)[C@H](O)[C@H]2O)[C@H](O)[C@H]1O[C@H]1O[C@H](CO)[C@@H](O)[C@H](N)[C@H]1O [AMIKACIN]	–	–	–	> 5 µg/mL
CC[C@@H](CO)NCCN[C@@H](CC)CO [ETHAMBUTOL]	19.6 µM (≈ 4 µg/mL)	–	–	> 2.5 µg/mL
NNC(=O)c1ccncc1 [ISONIAZID]	–	–	–	> 0.2 µg/mL
NC[C@H]1O[C@H](O[C@H]2[C@H](O)[C@@H](O[C@H]3O[C@H](CO)[C@@H](O)[C@H](N)[C@H]3O)[C@H](N)C[C@@H]2N)[C@H](O)[C@@H](O)[C@@H]1O [KANAMYCIN]	–	–	–	> 5 µg/mL
CC1COc2c(N3CCN(C)CC3)c(F)cc3c(=O)c(C(=O)O)cn1c23 (centres undefined) [OFLOXACIN]	–	–	–	> 2 µg/mL
CO[C@H]1/C=C/O[C@@]2(C)Oc3c(C)c(O)c4c(O)c(c(/C=N/N5CCN(C)CC5)c(O)c4c3C2=O)NC(=O)/C(C)=C\C=C\[C@H](C)[C@H](O)[C@@H](C)[C@@H](O)[C@@H](C)[C@H](OC(C)=O)[C@@H]1C [RIFAMPIN]	–	–	–	> 1 µg/mL
CC(C)=CCC/C(C)=C/CNCCNC1C2CC3CC(C2)CC1C3 (centres undefined) [SQ109]	–	0.63 µM (≈ 0.208 µg/mL)	26 µM	–

Reference: ChEMBL document CHEMBL1155975, “Pentacyclo-undecane derived cyclic tetra-amines: synthesis and evaluation as potent anti-tuberculosis agents” (Eur J Med Chem, 2009)
